Test results: ChEMBL document CHEMBL2439985, “Multifunctional cyclic D,L-α-peptide architectures stimulate non-insulin dependent glucose uptake in skeletal muscle cells and protect them against oxidative stress” (J Med Chem, 2013)
Each block holds one molecule with its values, some of them ahead of it. Activity calls are given as the source filed them. The rule behind the calls is not given here.

Key:
[1] = tested on: L6; assay: Antiapoptotic activity in rat L6 cells assessed as suppression of 23.5 mM D-glucose-induced JNK-46 phosphorylation at 2 mM after 30 mins by Western blot analysis; format: functional, cell-based
[2] = tested on: L6; assay: Antiapoptotic activity in rat L6 cells assessed as suppression of 23.5 mM D-glucose-induced JNK-54 phosphorylation at 2 mM after 30 mins by Western blot analysis; format: functional, cell-based
[3] = tested on: L6; assay: Antioxidant activity in rat L6 cells assessed as trolox equivalents of ABTS free radical scavenging activity at 2 mM after 2 hrs by ELISA reader analysis in presence of 23.5 mM D-glucose; format: functional, cell-based
In short: (§1)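 L6 myotubes in αMEM with 2% FCS and 5.5 or 23.5 mM glucose were treated with peptide (25 μM, 12 h) or ALA (2 mM, 2 h), vehicle 0.1% DMSO. Cells were lysed (Tris pH 7.5, NaCl, NP-40) through three freeze-thaw cycles and centrifuged. Lysates were assayed for metmyoglobin/H2O2-driven ABTS•+ formation. Results are Trolox equivalents per mg protein from a Trolox standard curve, with protein by Bradford.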

[4] = tested on: L6; assay: Cytoprotective activity in rat L6 cells assessed as increase in glucose oxidase-reduced cell survival at 2 mM incubated for 30 mins prior to glucose oxidase challenge measured after 5 hrs by MTT assay in presence of 23.5 mM D-glucose; format: functional, cell-based
In short: (§2)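 L6 myotubes were kept 7 days in 23.5 mM glucose. They were pretreated with peptide (25 μM, 12 h) or ALA (2 mM, 30 min), vehicle 0.1% DMSO, at 37 °C. Glucose oxidase (50 mU mL−1) was then added for 5 h to generate H2O2. Viability was read by MTT.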

[5] = tested on: L6; assay: Effect on total GLUT4 level in rat L6 cells at 2 mM after 30 mins by Western blotting analysis; format: functional, cell-based
[6] = tested on: L6; assay: Effect on total GLUT1 level in rat L6 cells at 2 mM after 30 mins by Western blotting analysis; format: functional, cell-based
[7] = tested on: L6; assay: Effect on human myc epitope-tagged total GLUT4 level overexpressed in rat L6 cells at 2 mM after 30 mins by Western blotting analysis; format: functional, cell-based
In short: (§3)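 Whole-cell lysates of GLUT1myc- or GLUT4myc-overexpressing L6 myotubes were made after the same treatments as in the surface assay. Western blots were run for total transporter content.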

[8] = tested on: L6; assay: Effect on human myc epitope-tagged total GLUT1 level overexpressed in rat L6 cells at 2 mM after 30 mins by Western blotting analysis; format: functional, cell-based; in short: as §3
[9] = biological target: T1, Solute carrier family 2, facilitated glucose transporter member 1 (Homo sapiens) (UniProt P11166); assay: Induction of human myc epitope-tagged GLUT1 translocation to plasma membrane overexpressed in rat L6 cells at 2 mM after 30 mins by immunocolorimetric analysis in presence of 23.5 mM D-glucose; format: cell-based
T1 sequence (whole entry): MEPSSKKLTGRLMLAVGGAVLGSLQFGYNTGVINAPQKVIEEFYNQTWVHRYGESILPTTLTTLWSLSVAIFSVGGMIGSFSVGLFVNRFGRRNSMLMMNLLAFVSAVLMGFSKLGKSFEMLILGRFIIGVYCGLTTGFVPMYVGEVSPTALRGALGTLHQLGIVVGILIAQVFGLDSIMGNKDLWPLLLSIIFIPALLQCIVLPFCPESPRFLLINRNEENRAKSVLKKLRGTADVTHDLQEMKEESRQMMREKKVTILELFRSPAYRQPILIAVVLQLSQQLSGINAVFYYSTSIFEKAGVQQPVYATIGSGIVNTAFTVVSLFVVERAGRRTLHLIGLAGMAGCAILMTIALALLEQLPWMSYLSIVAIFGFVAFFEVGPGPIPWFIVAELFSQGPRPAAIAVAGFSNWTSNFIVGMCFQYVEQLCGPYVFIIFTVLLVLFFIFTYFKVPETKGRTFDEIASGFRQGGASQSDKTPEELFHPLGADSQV
In short: (§4)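 L6 myotubes overexpressing GLUT1myc or GLUT4myc were held 9 h in serum-free αMEM with 0.5% BSA and 23.5 mM glucose. They received peptide (25 μM) or 0.1% DMSO over the last 8 h, and insulin (100 nM) or ALA (2 mM) over the last 30 min. Live cells were labelled with anti-c-Myc (1:200) and fixed in 3% formaldehyde. HRP anti-rabbit IgG (1:2000) and OPD were added, and absorbance was read at 492 nm.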

[10] = tested on: L6; assay: Antihyperglycemic activity in rat L6 cells assessed as increase in [3H]dGlc uptake at 25 uM after 30 mins by liquid scintillation counting analysis; format: functional, cell-based
[11] = tested on: L6; assay: Antihyperglycemic activity in rat L6 cells assessed as increase in [3H]dGlc uptake at 2 mM after 30 mins by liquid scintillation counting analysis; format: functional, cell-based
In short: (§5)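 Differentiated L6 myotubes were preincubated 24 h in αMEM with 2% FCS and 5.5 or 23.5 mM D-glucose, then switched to FCS-free medium with 0.5% BSA 4 h before the assay. Peptide was given for 12 h or ALA for 30 min, vehicle 0.1% DMSO. After PBS rinses, cells took up 0.1 mM dGlc plus [3H]dGlc (1.3 μCi mL−1) for 5 min at room temperature. Cells were lysed in 0.1% SDS and counted by scintillation. Uptake is expressed as % of the DMSO basal rate.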

[12] = Cellular uptake in intracellular vesicle of rat L6 cells at 10 uM after 4 hrs by WGA/Hoechst staining-based confocal fluorescent microscopic analysis; format: ADME, cell-based; conditions: l6, 4 h
In short: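 Live L6 myotubes on glass-bottom dishes were given NBD-labelled peptide (10 μM) for 4 h in medium with 1% FBS, then washed. Nuclei were stained with Hoechst and membranes with Alexa Fluor-WGA. Imaging was by confocal microscopy at 37 °C.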

[13] = Induction of self-assembly of the compound in DMSO at 1 uM by fluorescence spectroscopic analysis; format: physicochemical
In short: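 Self-assembly of NBD-labelled peptide (1 μM) in 1:1 DMSO/MES (25 mM, pH 6.6) was followed as fluorescence decrease over time.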

[14] = Antioxidant activity assessed as inhibition of H2O2-induced ROS production by DCFH assay; format: functional
In short: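 DCFH oxidation assay: H2O2 (0.5 mM) was incubated with DCFH with or without the test agent, and the DCF formed was read fluorometrically. Free His and Trolox served as controls.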

[15] = tested on: L6; assay: Antiapoptotic activity in rat L6 cells assessed as suppression of 23.5 mM D-glucose-induced JNK-46 phosphorylation at 25 uM after 8 hrs by Western blot analysis; format: functional, cell-based
In short: (§6)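 L6 myotubes held 7 days in 23.5 mM glucose medium, then exposed to peptide for 8 h or ALA for 3 h. Whole-cell lysates were made in ice-cold lysis buffer, and 5−60 μg protein was run on 10−12% SDS-PAGE. Blots were probed for total and phosphorylated JNK (p-54, p-46) and α-tubulin. Band densities were normalized to total JNK. Two-tailed Student's t test.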

[16] = tested on: L6; assay: Antiapoptotic activity in rat L6 cells assessed as suppression of 23.5 mM D-glucose-induced JNK-54 phosphorylation at 25 uM after 8 hrs by Western blot analysis; format: functional, cell-based; in short: as §6
[17] = tested on: L6; assay: Antioxidant activity in rat L6 cells assessed as trolox equivalents of ABTS free radical scavenging activity at 25 uM after 12 hrs by ELISA reader analysis in presence of 23.5 mM D-glucose; format: functional, cell-based; in short: as §1
[18] = tested on: L6; assay: Cytoprotective activity in rat L6 cells assessed as increase in glucose oxidase-reduced cell survival at 25 uM incubated for 12 hrs prior to glucose oxidase challenge measured after 5 hrs by MTT assay in presence of 23.5 mM D-glucose; format: functional, cell-based; in short: as §2
[19] = tested on: L6; assay: Effect on total GLUT4 level in rat L6 cells at 25 uM after 8 hrs by Western blotting analysis; format: functional, cell-based
[20] = tested on: L6; assay: Effect on total GLUT1 level in rat L6 cells at 25 uM after 8 hrs by Western blotting analysis; format: functional, cell-based
[21] = tested on: L6; assay: Effect on human myc epitope-tagged total GLUT4 level overexpressed in rat L6 cells at 25 uM after 8 hrs by Western blotting analysis; format: functional, cell-based; in short: as §3
[22] = tested on: L6; assay: Effect on human myc epitope-tagged total GLUT1 level overexpressed in rat L6 cells at 25 uM after 8 hrs by Western blotting analysis; format: functional, cell-based; in short: as §3
[23] = biological target: T2, Solute carrier family 2, facilitated glucose transporter member 4 (Homo sapiens) (UniProt P14672); assay: Induction of human myc epitope-tagged GLUT4 translocation to plasma membrane overexpressed in rat L6 cells at 25 uM after 8 hrs by immunocolorimetric analysis in presence of 23.5 mM D-glucose relative to insulin; format: cell-based; in short: as §4
T2 sequence (whole entry): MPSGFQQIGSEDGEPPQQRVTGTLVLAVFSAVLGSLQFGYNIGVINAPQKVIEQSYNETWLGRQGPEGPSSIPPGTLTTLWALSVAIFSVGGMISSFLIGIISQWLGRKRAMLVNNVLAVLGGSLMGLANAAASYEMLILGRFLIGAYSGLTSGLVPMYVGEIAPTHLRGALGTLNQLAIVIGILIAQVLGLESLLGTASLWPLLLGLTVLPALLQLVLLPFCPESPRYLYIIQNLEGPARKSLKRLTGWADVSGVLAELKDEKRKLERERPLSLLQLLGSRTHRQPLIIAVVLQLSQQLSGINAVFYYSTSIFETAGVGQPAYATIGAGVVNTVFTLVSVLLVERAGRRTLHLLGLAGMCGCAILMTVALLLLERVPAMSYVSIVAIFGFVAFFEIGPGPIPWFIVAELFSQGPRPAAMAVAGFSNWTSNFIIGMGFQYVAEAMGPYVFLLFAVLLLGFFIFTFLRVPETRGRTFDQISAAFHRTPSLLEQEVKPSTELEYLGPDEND

[24] = biological target: T1, Solute carrier family 2, facilitated glucose transporter member 1 (Homo sapiens); assay: Induction of human myc epitope-tagged GLUT1 translocation to plasma membrane overexpressed in rat L6 cells at 25 uM after 8 hrs by immunocolorimetric analysis in presence of 23.5 mM D-glucose; format: cell-based; in short: as §4
[25] = tested on: L6; assay: Antihyperglycemic activity in rat L6 cells assessed as increase in [3H]dGlc uptake at 25 uM after 6 to 12 hrs by liquid scintillation counting analysis; format: functional, cell-based
[26] = tested on: L6; assay: Potency index, ratio of compound activity to ALA activity for increase in [3H]dGlc uptake in rat L6 cells; format: functional
In short: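 L6 myotubes (differentiated in αMEM, 2% FCS) preincubated 24 h in 23.5 mM D-glucose, then 4 h serum-free with 0.5% BSA. Peptide at increasing concentrations for 12 h, or ALA 2 mM for 30 min; vehicle 0.1% DMSO. Uptake: 0.1 mM dGlc plus [3H]dGlc 1.3 μCi/mL in PBS pH 7.4, 5 min RT; SDS lysis, scintillation counting, % of vehicle basal. Ratio compares concentrations giving similar uptake.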

[27] = tested on: L6; assay: Antihyperglycemic activity in rat L6 cells assessed as increase in [3H]dGlc uptake at 5 uM after 12 hrs by liquid scintillation counting analysis; format: functional, cell-based; in short: as §5
[28] = tested on: L6; assay: Antihyperglycemic activity in rat L6 cells assessed as increase in [3H]dGlc uptake after 12 hrs by liquid scintillation counting analysis; format: functional, cell-based; in short: as §5
[29] = Antioxidant activity assessed as inhibition of H2O2-induced hydroxyl radical formation by EPR spectroscopic analysis in absence of Fe2+; format: functional
[30] = Antioxidant activity assessed as inhibition of H2O2-induced hydroxyl radical formation by EPR spectroscopic analysis in presence of Fe2+; format: functional
In short: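 Hydroxyl radicals came from a Fenton reaction: H2O2 (10 mM), FeSO4·7H2O (10 mM) and DMPO spin trap (40 mM), with peptide at 1−1000 μM. Samples were diluted in 15 mM phosphate buffer, pH 7.4, and read immediately by EPR. The spin-adduct signal was integrated.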

[31] = Potency index, ratio of Histidine EC50 to compound EC50 for inhibition of H2O2-induced ROS production; format: functional

Activity [9]: Active
Structure (SMILES): O=C(O)CCCCC1CCSS1 (stereo unspecified)
Activity [1]: Active
Activity [2]: Active
Activity [3]: Active
Activity [4]: Active
Activity [5]: inactive
Activity [6]: inactive
Activity [7]: inactive
Activity [8]: inactive
Activity [10]: inactive
Activity [11]: Active

Drug uptake [12]: Active
Activity [13]: Active
EC50 [14]: 300 nM
Structure (SMILES): O=C1N[C@H](CCCCNc2ccc([N+](=O)[O-])c3nonc23)C(=O)N[C@@H](Cc2c[nH]cn2)C(=O)N[C@H](Cc2c[nH]c3ccccc23)C(=O)N[C@@H](Cc2c[nH]c3ccccc23)C(=O)N[C@H](Cc2c[nH]cn2)C(=O)N[C@@H](Cc2c[nH]cn2)C(=O)N[C@H](Cc2c[nH]cn2)C(=O)N[C@H]1Cc1c[nH]cn1

Activity [23]: 60%
Activity [24]: Active
Structure (SMILES): NCCCC[C@H]1NC(=O)[C@H](Cc2c[nH]cn2)NC(=O)[C@@H](Cc2c[nH]c3ccccc23)NC(=O)[C@H](Cc2c[nH]c3ccccc23)NC(=O)[C@@H](Cc2c[nH]cn2)NC(=O)[C@H](Cc2c[nH]cn2)NC(=O)[C@@H](Cc2c[nH]cn2)NC(=O)[C@H](Cc2c[nH]cn2)NC1=O
Activity [15]: Active
Activity [16]: Active
Activity [17]: Active
Activity [18]: Active
Activity [19]: inactive
Activity [20]: inactive
Activity [21]: inactive
Activity [22]: inactive
Activity [25]: Active
Ratio [26]: 80
Activity [27]: Active
Activity [28]: Dose-dependent effect
inhibition [29]: Active
inhibition [30]: Dose-dependent effect
Ratio EC50 [31]: 15
